For 25 molecules, GI50 results are on record in ChEMBL document CHEMBL1149632, “New cytotoxic diterpenylnaphthohydroquinone derivatives obtained from a natural diterpenoid” (2007).

Some results are limits rather than exact numbers.

Common to all, as to assay type: functional
A short description of assay [1]: Antineoplastic cytotoxicity against human MEL28 cells after 72 hrs by SRB method. The following applies: SK-MEL-28, 72 h. The gist of the method: (§1)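 Cells seeded at 5 × 10^3 per well in RPMI and left to attach for 18 h in drug-free medium. Compounds were then added in DMSO/H2O (3:7) and exposed for 72 h. Cells were fixed with cold 50% TCA for 60 min at 4 °C and stained with 0.4% SRB in 1% acetic acid for 10 min at rt. Bound dye was solubilised in Tris and read at 490 nm. GI50 from 100×[(T−T0)/(C−T0)]=50.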

The next assay has as its system HT-29. In words: Antineoplastic cytotoxicity against human HT29 cells after 72 hrs by SRB method. The following applies: HT-29, 72 h. The gist of the method: as §1
In general terms: In SRB staining, fixed cells bind dye roughly in proportion to their protein.

A further assay deals with A549. In words: Antineoplastic cytotoxicity against human A549 cells after 72 hrs by SRB method. The following applies: A549, 72 h. The gist of the method:
as §1

`C=C1CC[C@@H]2[C@](C)(CCC[C@]2(C)C(=O)O)[C@H]1CCc1ccc2c(c1)C(=O)C=CC2=O`: the GI50 (as a rule, the concentration giving 50% growth inhibition) was 5.7 µM in assay [1], 5.7 µM in the assay on HT-29 and above 7.4 µM with A549.

With `C=C1CC[C@@H]2[C@](C)(CCC[C@]2(C)C(=O)OC)[C@H]1/C=C/c1ccc2c(OC)ccc(OC)c2c1`, the GI50 in the assay on HT-29 and with A549 was above 22.3 µM each time.

With `C=C1CC[C@@H]2[C@](C)(CCC[C@]2(C)C(=O)O)[C@H]1CCC1=CCc2c(OC(C)=O)ccc(OC(C)=O)c2C1`, the figures for the GI50 (in assay [1]; in the assay on HT-29; in the assay on A549) were 5 µM, 10.1 µM and 2.5 µM, respectively.

With `C=C1CC[C@@H]2[C@](C)(CCC[C@]2(C)C(=O)OC)[C@H]1CCC1=CCc2c(OC(C)=O)ccc(OC(C)=O)c2C1`, the GI50 in assay [1] came out at 0.68 µM; in the assay with HT-29, 1.38 µM; in the assay with A549, 0.51 µM.

Consider `C=C1[C@H](O)C[C@@H]2[C@](C)(CCC[C@]2(C)C(=O)OC)[C@H]1CCc1ccc2c(OC(C)=O)ccc(OC(C)=O)c2c1`, for which the results for the GI50 in the assay on HT-29 and with A549 were 1 µM and 1.6 µM, respectively.

Consider `COC(=O)[C@@]1(C)CCC[C@]2(C)C(CCc3ccc4c(OC)ccc(OC)c4c3)=C(OOC(C)(C)C)CC[C@@H]12`, for which the 50% growth inhibitory concentration (GI50) (in assay [1]; in the assay on HT-29; in the assay on A549) was above 18.6 µM each time.

For `C=C1C(=O)C[C@@H]2[C@](C)(CCC[C@]2(C)C(=O)OC)[C@H]1CCc1ccc2c(OCc3ccccc3)ccc(OCc3ccccc3)c2c1`, the figures for the GI50 in the assay on HT-29 and in the assay on A549 were 8.1 µM and 14.8 µM, respectively.

As to `C=C1CC[C@H]2[C@@](C)(CCC[C@@]2(C)C(=O)OC)[C@@H]1CCc1ccc2c(c1)C(=O)c1cc(CC[C@H]3C(=C)CC[C@@H]4[C@]3(C)CCC[C@]4(C)C(=O)OC)ccc1C2=O`, the GI50 (in assay [1]; with HT-29; with A549) was above 4.1 µM throughout.

Turning to `C=C1CC[C@@H]2[C@](C)(CCC[C@]2(C)C(=O)OC)[C@]1(O)CCc1ccc2c(OCc3ccccc3)ccc(OCc3ccccc3)c2c1`, the figures for the GI50 (in assay [1]; in the assay with HT-29; in the assay on A549) were 9 µM, 12.4 µM and 12.4 µM, respectively.

As for `C=C1CC[C@@H]2[C@](C)(CCC[C@]2(C)C(=O)OC)[C@H]1CCc1ccc2c(c1)C(=O)C=CC2=O`, the GI50 (in assay [1]; with HT-29; in the assay with A549) was 0.2 µM in each case.

For `C=C1CC[C@@H]2[C@](C)(CCC[C@]2(C)C(=O)O)[C@H]1CCc1ccc2c(OC(C)=O)ccc(OC(C)=O)c2c1`, the GI50 (in assay [1]; with HT-29; with A549) was 0.24 µM each time.

Turning to `C=C1CC[C@@H]2[C@](C)(CCC[C@]2(C)C(=O)OC)[C@H]1CCc1ccc2c(OC(C)=O)ccc(OC(C)=O)c2c1`, the GI50 in assay [1] was determined as 0.12 µM; in the assay with HT-29, 0.5 µM; with A549, 0.12 µM.

Regarding `C=C1C(=O)C[C@@H]2[C@](C)(CCC[C@]2(C)C(=O)OC)[C@H]1CCc1ccc2c(OC)ccc(OC)c2c1`, the figures for the 50% growth inhibitory concentration (GI50) in the assay with HT-29 and in the assay with A549 were 3.2 µM and 3.7 µM, respectively.

As for `COC(=O)[C@@]1(C)CCC[C@]2(C)C(CCc3ccc4c(OC)ccc(OC)c4c3)=C(C)CC[C@@H]12`, the concentration for 50% growth inhibition (GI50) (in assay [1]; in the assay on HT-29; with A549) was above 6.7 µM each time.

Take `COC(=O)[C@@]1(C)CCC[C@]2(C)C(CCc3ccc4c(OCc5ccccc5)ccc(OCc5ccccc5)c4c3)=C(C)CC[C@@H]12`: the GI50 was above 16.6 µM in the assay on HT-29 and 15.2 µM with A549.

For `C=C1CC[C@@H]2[C@](C)(CCC[C@]2(C)C(=O)OC)[C@H]1CCc1ccc2c(OC)ccc(OC)c2c1`, the GI50 (in assay [1]; with HT-29; in the assay with A549) was above 6.7 µM throughout.

`COC(=O)[C@@]1(C)CCC[C@]2(C)C(CCc3ccc4c(OC(C)=O)ccc(OC(C)=O)c4c3)=C(C)CC[C@@H]12`: the GI50 in the assay with HT-29 and with A549 was 0.24 µM each time.

In the case of `C=C1[C@H](O)C[C@@H]2[C@](C)(CCC[C@]2(C)C(=O)OC)[C@H]1CCc1ccc2c(OC)ccc(OC)c2c1`, the concentration for 50% growth inhibition (GI50) (in assay [1]; with HT-29; in the assay with A549) was above 6.4 µM each time.

In the case of `C=C1C(=O)C[C@@H]2[C@](C)(CCC[C@]2(C)C(=O)OC)[C@H]1CCc1ccc2c(OC(C)=O)ccc(OC(C)=O)c2c1`, the GI50 is 4.4 µM in the assay with HT-29 and 2.3 µM in the assay with A549.

In the case of `COC(=O)[C@@]1(C)CCC[C@]2(C)C(CCc3ccc4c(OC(C)=O)ccc(OC(C)=O)c4c3)=C(C)[C@@H](O)C[C@@H]12`, the 50% growth inhibitory concentration (GI50) in the assay with HT-29 and in the assay with A549 was 4.8 µM each time.

Turning to `C=C1CC[C@@H]2[C@](C)(CCC[C@]2(C)C(=O)OC)[C@H]1CCc1ccc2c(OCc3ccccc3)ccc(OCc3ccccc3)c2c1`, the GI50 (in assay [1]; in the assay on HT-29; in the assay with A549) was above 5 µM throughout.

With `C=C1CC[C@@H]2[C@](C)(CCC[C@]2(C)C(=O)OCc2ccccc2)[C@H]1CCc1ccc2c(OCc3ccccc3)ccc(OCc3ccccc3)c2c1`, the concentration for 50% growth inhibition (GI50) in the assay on HT-29 amounted to 4.4 µM; with A549, 6.5 µM.

Consider `C=C1[C@H](O)C[C@@H]2[C@](C)(CCC[C@]2(C)C(=O)OC)[C@H]1CCc1ccc2c(OCc3ccccc3)ccc(OCc3ccccc3)c2c1`, for which the GI50 (in assay [1]; in the assay with HT-29; in the assay on A549) was above 4.9 µM in each case.

Turning to `COC(=O)[C@@]1(C)CCC[C@]2(C)C(CCc3ccc4c(OC(C)=O)ccc(OC(C)=O)c4c3)=C(C)C(=O)C[C@@H]12`, the concentration for 50% growth inhibition (GI50) with HT-29 and with A549 was 0.19 µM throughout.

In the case of `C=C1CC[C@@H]2[C@](C)(CCC[C@]2(C)C(=O)OC)[C@]1(O)CCc1ccc2c(OC)ccc(OC)c2c1`, the concentration for 50% growth inhibition (GI50) with HT-29 and in the assay on A549 was above 21.5 µM in each case.
